# The list is not random: actives were taken first. Their share in the collection is about 1.5%.
# RAD54 branch – RAD54 (human) branch migration inhibition | AID 602329 | Q92698 | 360,000 tested, 0.14% active | RAD54 Holliday junction branch migration, FAM/BHQ fluorescence | inhibition, % at 10.4 µM;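 active = mean normalized replicate activity at least 40 and at least half of replicates scoring 40 or more; inconclusive = only one of the two criteria met; inactive = mean below 40 and under half of replicates reaching 40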;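 note: 0% = median of neutral control wells and 100% = median of positive control wells; inhibitors cause a drop in the FAM fluorescence signal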
# dFosB act-1 – activators of mouse delta FosB homodimer; P13346; purified delta FosB, TAMRA-CDK5 oligo fluorescence polarization; percent of positive-control signal above neutral wells; activation, % at 25 µM; 340,000 tested, 0.99% active;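 active = mean activation above about 17%, with every replicate also reaching it, limit read from the data, passing the limit was not always enough; inconclusive = only one of the two conditions met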
# AF4-AF9 inh – inhibitors of human MLL-AF4/AF9 interaction; 350,000 tested, 0.47% active; inhibition, % at 10 µM; AlphaScreen, biotin-AF4 peptide binding to FLAG-AF9; P42568; AID 651704;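 active = every replicate reaching a set inhibition limit, whatever the replicate mean, cut at about 25% in these data; inconclusive = mean inhibition reaches that limit but some replicates miss it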;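 note: 0% = plate neutral control median and 100% = total signal loss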
# RAD52 inh – RAD52 (human) annealing inhibition; P43351; recombinant RAD52 DNA annealing, FRET fluorescence; inhibition, % at 18.7 µM; 360,000 tested, 0.46% active;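 active = every replicate showing at least 50% inhibition; inconclusive = mean inhibition at least 50% but not in every replicate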
# Target sequence (P43351 whole entry, looked up): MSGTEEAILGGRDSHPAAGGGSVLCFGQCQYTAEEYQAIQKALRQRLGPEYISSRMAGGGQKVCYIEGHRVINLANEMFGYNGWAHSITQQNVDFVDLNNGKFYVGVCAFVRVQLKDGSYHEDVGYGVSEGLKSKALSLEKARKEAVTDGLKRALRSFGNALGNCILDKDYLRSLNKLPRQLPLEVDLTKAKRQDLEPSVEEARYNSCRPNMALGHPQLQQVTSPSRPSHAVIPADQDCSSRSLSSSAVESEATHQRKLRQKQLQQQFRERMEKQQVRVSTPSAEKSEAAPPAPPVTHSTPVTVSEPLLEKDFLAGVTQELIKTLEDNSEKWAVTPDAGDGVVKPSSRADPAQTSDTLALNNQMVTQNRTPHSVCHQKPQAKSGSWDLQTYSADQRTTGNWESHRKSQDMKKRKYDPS
# S100A4 inh HTS – inhibitors of human S100A4 binding to myosin IIA peptide | P26447 | S100A4/TAMRA-MyoIIA peptide fluorescence polarization | inhibition, % at 10.7 µM | 360,000 tested, 0.14% active;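 active = mean inhibition of at least 70% across replicates, with every replicate also reaching that level; inconclusive = mean inhibition reaches 70% but some replicates fall short; inactive = mean inhibition below 70%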
#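 Material: human S100A4 monomer with TAMRA-labelled myosin IIA peptide; buffer or medium: HEPES pH 7.2 with CaCl2, KCl, NaCl, DTT, Triton; compound dosing: one concentration per compound; schedule: 5 min incubation before reading; benchmarks: neutral control DMSO, positive control TFP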
# dFosB act-2 – enhances mouse delta FosB homodimer binding to DNA | shares compounds with dFosB act-1 | purified delta FosB, TAMRA-CDK5 oligo fluorescence polarization; normalised: neutral wells 0, positive control 100 | activation, % at 24.9 µM | 2,400 tested, under 10 active;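 active = highest replicate activation at or above 34% and every replicate reaching that threshold; inconclusive = meets only one of the two criteria; inactive = meets neither criterion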;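 note: higher polarization means more probe DNA bound by delta FosB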
# * hit, by the source's call; ? = inconclusive; . = no result shown.
SMILES,RAD54 branch,dFosB act-1,AF4-AF9 inh,RAD52 inh,S100A4 inh HTS,dFosB act-2
CCCC(=O)Nc1ccc2c(c1)C(=O)N(C)[C@@H]1CC[C@H](CC(=O)Nc3ccccc3)O[C@@H]1CO2,0,.,-1,3,3,.
CS(=O)(=O)N(CC(=O)N/N=C/c1cc2c(cc1Br)OCO2)c1ccccc1Br,.,27*,.,.,.,7
CS(=O)(=O)N1CC2(C1)[C@@H](c1ccccc1)[C@H](CO)N2Cc1ccc(F)cc1,.,.,-6,-21,15,.
Cc1ccc(C(c2cc(Cl)c3cccnc3c2O)N2CCN(C)CC2)cc1 (stereo unspecified),8,-13,.,.,.,.
C[C@H]1CN([C@@H](C)CO)C(=O)c2cc(-c3cccnc3)cnc2O[C@@H]1CN(C)C(=O)Nc1ccc(C(F)(F)F)cc1,-4,.,1,0,6,.
CC(C)C(OC(=O)c1cc2c(s1)CCCCC2)C(=O)NC(N)=O (stereo unspecified),-7,26*,.,.,.,5
COC(=O)c1ccc(Nc2nc3ccc(C)cc3n3cnnc23)cc1,-1,-1,?,-10,1,.
O=C(CSc1ccc(-c2nc3ccccc3[nH]2)cn1)Nc1ccc2c(c1)OCCO2,-1,40*,.,.,.,6
CN(CC(=O)Nc1ccccc1Cl)C(=O)COC(=O)c1ccc(-c2ccc(O)cc2)cc1,-4,45*,-1,4,-2,0
C/C(=N\NC(=O)c1ccc(CN(C)S(=O)(=O)c2ccc(C)cc2)cc1)c1ccc(OC(F)F)cc1,.,26*,3,-9,3,-2
CCN1CCN(c2cc(N3CCN(C(=O)c4ccco4)CC3)c3c4c(onc24)-c2ccccc2C3=O)CC1,19,13,.,.,.,.
NC(=O)c1nsc(C(=O)N(c2cccc(O)c2)C(C(=O)NC2CCCC2)c2ccc(Cl)cc2)c1N (stereo unspecified),2,71*,-1,-6,-2,1
CN(c1ccccc1)S(=O)(=O)c1ccc(Cl)c(C(=O)Nc2ccc(-c3nc4ccccc4[nH]3)cc2)c1,.,44*,.,.,.,3
O=S(=O)(Nc1ccc2c(c1)nc1n2CCN(Cc2ccccc2)C1)c1ccc(Cl)cc1,-3,23*,.,.,.,-9
CC(C)C1CC(CCNCc2ccc3c(c2)OCO3)(c2ccccc2)CCO1 (stereo unspecified),.,-7,5,4,-2,.
COc1ccc(C2Nc3ccccc3C(=O)N2c2ccc(C)cc2)cc1Cn1nc(C)c([N+](=O)[O-])c1C (stereo unspecified),3,-8,3,-29,0,.
O=C(CSc1nnnn1-c1ccccc1)Nc1nsc(-c2ccc(Cl)cc2)n1,.,58*,.,.,.,2
C[C@H]1CN([C@@H](C)CO)C(=O)c2cc(-c3ccc(C#N)cc3)cnc2O[C@@H]1CN(C)C(=O)CC1CC1,-16,.,-4,0,8,.
COCC(=O)Nc1ccc2c(c1)[C@@H]1C[C@H](CC(=O)NCc3cccnc3)O[C@H](CO)[C@@H]1O2,1,.,-1,-5,-1,.
Cc1ccc(Nc2c(-c3ccccn3)nc3ccc(C)cn23)cc1,-5,?,.,-6,1,.
O=C1/C(=C/c2cccs2)CCC/C1=C\c1cccs1,-10,-16,0,-28,-1,.
N/C(=N\OC(=O)COc1ccc(Cl)cc1Cl)c1cccnc1,3,24*,.,.,.,-4
COC(=O)c1ccncc1N,.,-2,-3,-7,1,.
Cc1sc2nc(SCC(=O)Nc3ccc(S(N)(=O)=O)cc3)[nH]c(=O)c2c1C,8,101*,-1,-1,3,0
COc1ccc(OC)c(-c2csc(N(C)C(=O)c3ccco3)n2)c1,-8,19*,-2,-12,2,8
COc1ccc(S(=O)(=O)Nc2ccc3c(c2)CC(=O)N([C@@H](C)CO)C[C@@H](C)[C@@H](CN(C)S(=O)(=O)c2c(C)noc2C)O3)cc1,4,.,0,13,-3,.
C=CCNC(=O)C1CC(=O)N(c2ccc(OCC(=O)Nc3cccc(OC)c3)cc2)C1 (stereo unspecified),-3,-4,.,.,.,.
O=C(N/N=C/c1cccnc1)c1cccc(NC(=O)c2ccc(Cl)cc2)c1,-7,32*,.,.,.,2
CN(c1ccccc1)S(=O)(=O)c1nnc(NC(=O)COc2ccccc2)s1,13,20*,0,-5,0,0
NS(=O)(=O)c1ccc(NC(=O)c2cc(-c3cc(Cl)ccc3O)n[nH]2)cc1,8,38*,0,-10,1,-2

# High-throughput results (PubChem BioAssay)
